{
  "source": "ChEMBL document CHEMBL4402603",
  "about": "“Structure-Activity Relationship of SPOP Inhibitors against Kidney Cancer” (J Med Chem, 2020)",
  "key": {"[1]": {"target": "T1, Speckle-type POZ protein/PTEN (Homo sapiens) (UniProt P60484+O43791)", "T1 sequence (O43791 whole entry, looked up)": "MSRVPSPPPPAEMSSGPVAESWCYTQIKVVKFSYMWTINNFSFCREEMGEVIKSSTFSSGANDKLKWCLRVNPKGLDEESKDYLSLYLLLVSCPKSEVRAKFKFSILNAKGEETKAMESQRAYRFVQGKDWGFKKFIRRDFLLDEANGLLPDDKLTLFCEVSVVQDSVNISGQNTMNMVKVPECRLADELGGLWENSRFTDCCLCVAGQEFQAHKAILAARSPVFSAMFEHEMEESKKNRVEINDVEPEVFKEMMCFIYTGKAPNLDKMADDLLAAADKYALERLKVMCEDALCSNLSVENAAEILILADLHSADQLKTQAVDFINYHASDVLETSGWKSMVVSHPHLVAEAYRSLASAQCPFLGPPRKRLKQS", "T1 sequence (P60484 whole entry, looked up)": "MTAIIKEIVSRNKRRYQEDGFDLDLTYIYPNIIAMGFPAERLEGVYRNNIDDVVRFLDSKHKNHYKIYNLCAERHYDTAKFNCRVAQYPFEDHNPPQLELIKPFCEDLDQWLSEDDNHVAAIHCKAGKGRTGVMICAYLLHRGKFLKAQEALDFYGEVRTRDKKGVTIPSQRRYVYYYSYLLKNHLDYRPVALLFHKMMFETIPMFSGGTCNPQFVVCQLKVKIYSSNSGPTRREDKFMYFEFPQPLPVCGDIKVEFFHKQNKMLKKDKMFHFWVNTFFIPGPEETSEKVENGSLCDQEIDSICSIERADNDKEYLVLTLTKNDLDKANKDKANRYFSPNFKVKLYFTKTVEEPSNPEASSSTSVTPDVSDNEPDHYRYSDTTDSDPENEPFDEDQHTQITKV", "assay": "Inhibition of SPOP/PTEN interaction in human HEK293T cells assessed as reduction in PTEN level incubated for 8 hrs by Western blot analysis", "format": "cell-based"}, "[2]": {"target": "Speckle-type POZ protein (Homo sapiens) (UniProt O43791)", "sequence (O43791 whole entry, the tested form may be a part)": "as the sequence (O43791 whole entry, looked up) above", "assay": "Binding affinity to recombinant N-terminal GST/His-tagged MATH binding domain SPOP (unknown origin) expressed in Escherichia coli BL21 (DE3) assessed as change in melting temperature at 10 fold compound incubated for 15 mins by nano differential scanning fluorimetry (reference value: -1.7 degreeC)"}, "[3]": {"target": "T1, Speckle-type POZ protein/PTEN (Homo sapiens)", "assay": "Inhibition of SPOP/PTEN interaction in human HEK293T cells assessed as reduction in SPOP level incubated for 12 hr by co-immunoprecipitation based Western blot analysis"}, "OS-RC-2": {"tested_on": "OS-RC-2", "assay": "Inhibition of colony formation in human OS-RC2 cells at 1 to 5 uM incubated for 12 days by crystal violet dye based assay", "format": "functional, cell-based", "in_short": "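Cells seeded at 1,000/well, grown 12 days at 37 °C, 5% CO2, medium renewed every 3 days. Fixed with 10% acetic acid/10% methanol for 15 min, stained with 1% crystal violet for 10 min.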"}, "[4]": {"target": "Speckle-type POZ protein (Homo sapiens) (UniProt O43791)", "assay": "Binding affinity to recombinant N-terminal GST/His-tagged SPOP (unknown origin) MATH binding domain expressed in Escherichia coli BL21 (DE3) assessed as change in melting temperature at 10 fold compound by SYPRO Orange dye based differential scanning fluorimetry (reference value: -1.7 degreeC)"}, "[5]": {"target": "Speckle-type POZ protein (Homo sapiens) (UniProt O43791)", "assay": "Binding affinity to recombinant N-terminal GST/His-tagged SPOP (unknown origin) (23 to 337 residues) expressed in Escherichia coli BL21 (DE3) assessed as change in melting temperature at 1 fold compound incubated for 15 mins by nano differential scanning fluorimetry (reference value: -1.9 degreeC)"}, "NCI-H1299": {"tested_on": "NCI-H1299", "assay": "Cytotoxicity against human H1299 cells assessed as reduction in cell viability incubated for 72 hrs by MTT assay", "format": "cell-based", "conditions": "NCI-H1299, 72 h", "in_short": "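Cells maintained in DMEM/10% FBS at 37 °C, 5% CO2. Cell proliferation quantified by MTT after 72 hr compound exposure, A490 read. Untreated cells = 100%. Mean ± SD, n = 3.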"}, "[6]": {"assay": "Solubility of compound in cell culture medium in presence of 0.2 % DMSO", "format": "physicochemical", "in_short": "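Solubility determined in cell culture medium containing 0.2% DMSO.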"}, "[7]": {"target": "Speckle-type POZ protein (Homo sapiens) (UniProt O43791)", "assay": "Inhibition of SPOP signalling in human A498 cells assessed as reduction in AKT phosphorylation at 0.5 to 10 uM incubated for 12 hrs by Western blot analysis", "format": "cell-based", "in_short": "(§1)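 Cells exposed 12 hr to inhibitor at graded concentrations, RIPA lysates normalized by BCA. 12% SDS-PAGE, nitrocellulose transfer, milk block, primary antibody at 4 °C overnight, HRP secondary, ECL. GAPDH loading control.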"}, "[8]": {"assay": "Selectivity index, ratio of IC50 for human U251 to IC50 for human A498 cells"}, "[9]": {"target": "Speckle-type POZ protein (Homo sapiens) (UniProt O43791)", "assay": "Inhibition of SPOP signalling in human OS-RC2 cells assessed as reduction in ERK phosphorylation at 0.5 to 15 uM incubated for 12 hrs by Western blot analysis", "format": "cell-based", "in_short": "as §1"}, "[10]": {"target": "Speckle-type POZ protein (Homo sapiens) (UniProt O43791)", "assay": "Binding affinity to recombinant N-terminal GST/His-tagged SPOP (unknown origin) (23 to 337 residues) expressed in Escherichia coli BL21 (DE3) assessed as change in melting temperature at 5 fold compound incubated for 15 mins by nano differential scanning fluorimetry (reference value: -1.9 degreeC)"}, "[11]": {"target": "Speckle-type POZ protein (Homo sapiens) (UniProt O43791)", "assay": "Inhibition of SPOP signalling in human OS-RC2 cells assessed as effect on total ERK level at 0.5 to 15 uM incubated for 12 hrs by Western blot analysis", "format": "cell-based", "in_short": "as §1"}, "A498": {"tested_on": "A498", "assay": "Antiproliferative activity against human A498 cells assessed as reduction in cell viability at 30 uM incubated for 72 hrs by MTT assay relative to control", "format": "functional", "conditions": "A498, 72 h", "in_short": "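MTT read-out. Cells seeded at 1,000-2,200/well, grown 12 hr at 37 °C, then compound added for 72 hr. MTT for 4 hr, formazan dissolved in DMSO, absorbance at 490 nm. Untreated-cell OD taken as 100% proliferation; inhibition reported at 30 μM.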"}, "HK-2": {"tested_on": "HK-2", "assay": "Cytotoxicity against human HK2 cells assessed as reduction in cell viability incubated for 72 hrs by MTT assay", "format": "cell-based", "conditions": "HK-2, 72 h"}},
  "note": "Activity calls are given as the source filed them. No cut-off for these calls is given here.",
  "data": [
    {"smiles": "Cc1cccn2c(=O)c3cc(C(=O)NCCN4CCN(C)CC4)c(=N)n(CCc4cccs4)c3nc12", "values": [
      {"measurement": "inhibition", "setting": "[1]", "result": "Dose-dependent effect"},
      {"measurement": "ΔTm", "setting": "[2]", "result": 3.1, "unit": "°C"},
      {"measurement": "inhibition", "setting": "[3]", "result": "Dose-dependent effect"},
      {"measurement": "inhibition", "setting": "OS-RC-2", "result": "Active"},
      {"measurement": "ΔTm", "setting": "[4]", "result": 4, "unit": "°C"},
      {"measurement": "ΔTm", "setting": "[5]", "result": 2.1, "unit": "°C"},
      {"measurement": "IC50", "setting": "NCI-H1299", "result": 10.7, "unit": "µM"},
      {"measurement": "solubility", "setting": "[6]", "result": "> 90", "unit": "µM"},
      {"measurement": "inhibition", "setting": "[7]", "result": "Active"},
      {"measurement": "Ratio IC50", "setting": "[8]", "result": ">5"},
      {"measurement": "inhibition", "setting": "[9]", "result": "Active"},
      {"measurement": "ΔTm", "setting": "[10]", "result": 2.1, "unit": "°C"},
      {"measurement": "inhibition", "setting": "[11]", "result": "inactive"},
      {"measurement": "inhibition at 30 µM", "setting": "A498", "result": 85, "unit": "%"},
      {"measurement": "IC50", "setting": "HK-2", "result": "> 30", "unit": "µM"}
    ]}
  ]
}
